For 10 compounds, IC50, MIC and Activity results are on record in ChEMBL document CHEMBL2406982, “Structure-activity relationships of new cyanothiophene inhibitors of the essential peptidoglycan biosynthesis enzyme MurF” (Eur J Med Chem, 2013).

≈ marks a conversion by molar mass, not a printed value. Calls of active or inactive are those of the source.

A short description of assay [1]: Inhibition of Staphylococcus aureus MurF using D-Ala-D-Ala/UMtri-L-Lys as substrate after 15 mins by Malachite green method. In a few lines:
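S. aureus MurF, purified, assayed in 50 mM Hepes pH 8.0 with 20 mM MgCl2 and 0.005% Triton X-114, with D-Ala-D-Ala, UMtri-L-Lys and ATP. Compound was in DMSO (5% v/v final). After 15 min at 37 °C, Biomol reagent was added and A650 was read 5 min later. Duplicates were run. Residual activity was relative to 5% DMSO controls. IC50 was read as 50% residual activity across seven concentrations.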

Assay [2] in a line: Inhibition of Escherichia coli MurF using D-Ala-D-Ala/UMtri-mDAP as substrate after 15 mins by Malachite green method. In a few lines:
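Purified E. coli MurF in 50 mM Hepes pH 8.0, 50 mM MgCl2, 0.005% Triton X-114, with D-Ala-D-Ala, UMtri-mDAP and ATP. Compound was added in DMSO (final 5% v/v). Mixtures were incubated 15 min at 37 °C, quenched with Biomol reagent, and absorbance was read at 650 nm after 5 min. Runs were in duplicate. Residual activity was taken versus DMSO-only controls. IC50 came from residual activity at seven concentrations.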

The subject of another assay is Streptococcus pneumoniae. Description: Antimicrobial activity against Streptococcus pneumoniae R6 by broth microdilution method. The format is functional. The gist of the method: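 MIC by CLSI broth microdilution in Mueller-Hinton broth supplemented with 5% (v/v) lysed horse blood.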
Background: Broth dilution looks for growth in wells or tubes with falling amounts of substance.

A further assay deals with Staphylococcus aureus. Nature of the assay: Antimicrobial activity against Staphylococcus aureus SH1000 by broth microdilution method. The format is functional, organism-based. The gist of the method: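 MIC by broth microdilution in Mueller-Hinton broth following CLSI guidelines.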
Assay [3] concerns Escherichia coli. Description: Antimicrobial activity against Escherichia coli AB734 by broth microdilution method. The format is functional, organism-based. In a few lines:
(§1)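 Broth microdilution MIC per CLSI guidelines in Mueller-Hinton broth. E. coli 1411 and AB734 were also tested with added polymyxin B nonapeptide to permeabilise the outer membrane.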

Assay [4] relates to Escherichia coli. Description: Antimicrobial activity against Escherichia coli 1411 by broth microdilution method. The format is functional, organism-based. In a few lines: as §1
Assay [5] can be described thus: Inhibition of Streptococcus pneumoniae MurF using D-Ala-D-Ala/UMtri-L-Lys as substrate after 15 mins by Malachite green method. The gist of the method: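 Purified S. pneumoniae MurF in 50 mM Hepes pH 8.0, 50 mM MgCl2, 0.005% Triton X-114, with D-Ala-D-Ala, UMtri-L-Lys and ATP. Compound was added in DMSO (5% v/v final). Reactions ran 15 min at 37 °C, were stopped with Biomol malachite green reagent, and A650 was measured after 5 min. Runs were in duplicate. Residual activity was versus DMSO controls. IC50 was from seven concentrations.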

By IC50 is commonly meant the midpoint of a concentration-inhibition curve. A low value points to greater potency. The term MIC denotes the smallest concentration in the dilution series that meets the test's criterion for growth inhibition. Higher therefore signals a need for much substance. On to `N#Cc1cccc(CN2CCc3c(sc(NC(=O)c4cc(S(=O)(=O)N5CCOCC5)c(Cl)cc4Cl)c3C#N)C2)c1`, for which the values for the IC50 in assay [1], in assay [2] and in assay [5] were 90 µM, 99 µM and 1.17 µM, respectively. The minimum inhibitory concentration (MIC) with Streptococcus pneumoniae is above 128 µg/mL. Also, the outcome with Staphylococcus aureus, with Escherichia coli [3] and with Escherichia coli [4] was inactive.

Turning to `N#Cc1c(NC(=O)c2cc(S(=O)(=O)N3CCOCC3)c(Cl)cc2Cl)sc2c1CCN(Cc1ccc(O)c(C(=O)O)c1)C2`, the IC50 in assay [1] amounted to 132 µM; in assay [2], 106 µM; in assay [5], 1.41 µM. In the assay on Streptococcus pneumoniae, this compound displayed an MIC above 128 µg/mL. For the same compound, the result with Staphylococcus aureus, in the assay on Escherichia coli [3] and in the assay with Escherichia coli [4] was inactive.

Consider `N#Cc1c(NC(=O)c2cc(S(=O)(=O)N3CCOCC3)c(Cl)cc2Cl)sc2c1CCN(Cc1ccc(F)cc1)C2`, for which the half-inhibitory concentration (IC50) in assay [1] is 79 µM; in assay [2], 100 µM; in assay [5], 0.98 µM. Besides, in the assay with Streptococcus pneumoniae, the MIC is above 128 µg/mL. The result in the assay with Staphylococcus aureus, in the assay on Escherichia coli [3] and in the assay on Escherichia coli [4] was inactive.

Consider `N#Cc1c(NC(=O)c2cc(S(=O)(=O)N3CCOCC3)c(Cl)cc2Cl)sc2c1CCN(Cc1ccc3c(c1)OCO3)C2`, for which the IC50 in assay [1] was 109 µM; in assay [2] it was 73 µM; in assay [5], 0.99 µM. For the same compound, the MIC with Streptococcus pneumoniae is above 128 µg/mL. For the same compound, the result in the assay with Staphylococcus aureus, in the assay on Escherichia coli [3] and in the assay on Escherichia coli [4] was inactive.

Regarding `COc1ccc(CN2CCc3c(sc(NC(=O)c4cc(S(=O)(=O)N5CCOCC5)c(Cl)cc4Cl)c3C#N)C2)cc1`, the IC50 in assay [1] came to 95 µM; in assay [2], 82 µM; in assay [5], 0.6 µM. This compound registered an MIC against Streptococcus pneumoniae above 128 µg/mL. Further, the result in the assay with Staphylococcus aureus, with Escherichia coli [3] and in the assay with Escherichia coli [4] was inactive.

On to `N#Cc1ccc(CN2CCc3c(sc(NC(=O)c4cc(S(=O)(=O)N5CCOCC5)c(Cl)cc4Cl)c3C#N)C2)cc1`, for which the IC50 in assay [1] was 80 µM; in assay [2] it was 62 µM; in assay [5], 1.36 µM. In the assay with Streptococcus pneumoniae, the MIC was above 128 µg/mL. For the same compound, the result in the assay with Staphylococcus aureus, in the assay with Escherichia coli [3] and with Escherichia coli [4] was inactive.

In the case of `N#Cc1c(NC(=O)c2cc(S(=O)(=O)N3CCOCC3)c(Cl)cc2Cl)sc2c1CCN(Cc1ccccc1)C2`, the IC50 in assay [1] was determined as 80 µM; in assay [2] it was 109 µM; in assay [5], 0.64 µM. In the assay with Streptococcus pneumoniae, the MIC was above 128 µg/mL. Moreover, the result with Staphylococcus aureus, in the assay on Escherichia coli [3] and with Escherichia coli [4] was inactive.

Take `N#Cc1c(NC(=O)c2cc(S(=O)(=O)N3CCOCC3)c(Cl)cc2Cl)sc2c1CCN(Cc1ccc([N+](=O)[O-])cc1)C2`: the IC50 in assay [1] was found to be 94 µM; in assay [2] it was 101 µM; in assay [5], 1.09 µM. In the assay with Streptococcus pneumoniae, the lowest concentration to inhibit growth (MIC) was 128 µg/mL (≈ 201 µM). The result in the assay with Staphylococcus aureus, with Escherichia coli [3] and in the assay on Escherichia coli [4] was inactive.

With `COc1ccc(CN2CCc3c(sc(NC(=O)c4cc(S(=O)(=O)N5CCOCC5)c(Cl)cc4Cl)c3C#N)C2)cc1OC`, the IC50 in assay [1] came to 66.5 µM; in assay [2], 37 µM; in assay [5] it was 10.4 µM. The compound further came in with a minimum inhibitory concentration (MIC) in the assay on Streptococcus pneumoniae above 128 µg/mL. Moreover, the outcome in the assay with Staphylococcus aureus, in the assay on Escherichia coli [3] and with Escherichia coli [4] was inactive.

Take `N#Cc1c(NC(=O)c2cc(S(=O)(=O)N3CCOCC3)c(Cl)cc2Cl)sc2c1CCN(Cc1cccc(C(=O)O)c1)C2`: the concentration for half-maximal inhibition (IC50) was determined as 118 µM in assay [1], 67 µM in assay [2] and 2.55 µM in assay [5]. In the assay with Streptococcus pneumoniae, this compound yielded an MIC above 128 µg/mL. Also, the result in the assay on Staphylococcus aureus, with Escherichia coli [3] and in the assay on Escherichia coli [4] was inactive.
